Measurements from different studies.
Each line is one published result; the experiments were not run side by side.
KIT: Mast/stem cell growth factor receptor Kit (KIT, Homo sapiens, UniProt P10721)
KIT D816V: Mast/stem cell growth factor receptor Kit (KIT, Homo sapiens, UniProt P10721, D816V)

COc1ncccc1-c1cnn2ccc(N3CCN(C(=O)OC(C)C)CC3)nc12 — remaining binding (KIT; binding; competition with immobilised ligand; 1 µM): 84%
Cn1cc(-c2cc(F)cc(N3CCn4c(cc5c4CCCC5)C3=O)c2CO)cc(Nc2ccc(N3CCN(C4COC4)CC3)cn2)c1=O — inhibition (KIT; enzyme activity; inhibitor; 0.1 µM): 5%
COCc1c(-c2cc3cc(C)cc(OC)c3s2)c2c(N)ncnn2c1CN1CCNC(=O)C1 — inhibition (Mast/stem cell growth factor receptor Kit (KIT, Homo sapiens, UniProt P10721, L576P); cell-free assay; competition with immobilised ligand; 1 µM): 93.1%
C=CC(=O)Nc1cccc(CN2C(=O)N(c3c(Cl)c(OC)cc(OC)c3Cl)Cc3cnc(NCCCCN(CC)CC)nc32)c1 — remaining binding (KIT; binding; competition with immobilised ligand; 10 µM): 1.2%
C#Cc1n[nH]c2c(-c3cn([C@@H](C)c4ccccc4)c(=O)[nH]c3=O)cc(F)cc12 — inhibition (KIT; enzyme activity; inhibitor; 0.1 µM): 0.1%
Nc1ncc(-c2nc(N3CCOCC3)nc(N3CCOCC3)n2)c(C(F)F)n1 — remaining binding (KIT D816V; binding; competition with immobilised ligand; 10 µM): 58%
C#Cc1n[nH]c2c(-c3cn(C(C)c4ccccn4)c(=O)[nH]c3=O)cc(F)cc12 (centres unmarked) — inhibition (KIT; enzyme activity; inhibitor; 1 µM): -6.3%
Cn1cncc1[C@@](O)(COc1ccc(C#N)cc1-c1ccc(OC(F)(F)F)cc1)c1ccc(C#N)cc1 — remaining binding (Mast/stem cell growth factor receptor Kit (KIT, Homo sapiens, UniProt P10721, A829P); cell-free assay; competition with immobilised ligand; 1 µM): 100%
Cn1cc(-c2cccc(N3CCc4c(sc5c4CC(C)(C)C5)C3=O)c2CO)cc(Nc2ccncn2)c1=O — inhibition (KIT; enzyme activity; inhibitor; 1 µM): -11%
O=c1[nH]c2ccccc2n1C1CCN(Cc2ccc(-c3[nH]c4cc5ncnc5cc4nc3-c3ccccc3)cc2)CC1 — remaining signal (KIT; cell-free assay; 0.5 µM): 91.7%
Cc1nn(C)cc1-c1nc2c(N3CCN(Cc4ccc(Cl)cc4)CC3)c(Cl)cnc2[nH]1 — remaining binding (KIT D816V; binding; competition with immobilised ligand; 1 µM): 9.2%
